# Screening data: PubChem BioAssay, several laboratories
# This is a sample that favours compounds with a hit; in the whole collection about 1.7% have one here.
# CaV13 FRET inh – Primary screen for inhibitors of IQ motif and Ca2+-dependent inactivation inhibitor domain binding in CACNA1D, Förster resonance energy transfer in living cells, …. 340,000 tested, 0.098% active. inhibition, % at 12.3 µM. HEK cells, CFP/YFP FRET ICDI-IQ, plate reader, 10 min; percent FRET-ratio fall versus neutral wells. AID 743397;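 active = mean replicate inhibition of at least 30% and at least 1% of replicates passing that level; inconclusive = only one of the two criteria is met; inactive = neither criterion is met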;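 note: 0% = median of the neutral control wells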
# SR-BI DiI-HDL act – activators of SR-BI mediated HDL lipid uptake; CHO ldlA[mSR-BI] cells, DiI-HDL uptake fluorescence, 3 h; 100 = double the neutral-control signal; 320,000 tested, 0.096% active; activation, % at 12.5 µM;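 active = mean replicate activation of at least 60% and every replicate at or above 60%; inconclusive = mean or all-replicate condition met, but not both; inactive = mean below 60% and not all replicates reaching 60%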;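 note: 0% = median plate neutral-control signal and 100% = twice that signal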
#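 material = CHO ldlA[mSR-BI] cells | medium = Ham's F12 with 0.5% BSA, HEPES 25 mM, pH 7.4 | reagent = fluorescent DiI-HDL, 10 µg/mL final | compound dosing = single-point compound dose | incubation = 3 h, 37 °C | measured by = bottom-read fluorescence, 550/595 nm | measure = HDL uptake via cellular fluorescence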
# SR-BI DiI inh – mouse SR-BI HDL lipid transfer inhibition; Q61009; ldlA[mSR-BI] CHO cells, DiI-HDL uptake fluorescence, 3 h; inhibition, % at 12.5 µM; 320,000 tested, 0.96% active; AID 488896;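 active = mean replicate inhibition of at least 70% and a set share of replicates each scoring 70 or more; inconclusive = meets just one of the two criteria; inactive = fails both criteria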;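 note: 0% = median of neutral control wells and 100% = median of positive control wells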
# V-ATPase pH – yeast V-ATPase proton transport regulation by pHLuorin. S. cerevisiae, pHLuorin cytosolic pH fluorescence. response, % at 10 µM. 350,000 tested, 0.37% active. AID 504577; in the data active = response mostly above about 7.3%, no sharp cut-off; inactive = mostly below about 5.4%; note: actives read high
# NTR1 ag – agonists of human neurotensin receptor NTR1; P30989; NTR1-U2OS beta-arrestin-GFP spot imaging, agonist mode; activation, % at 20 µM; 330,000 tested, 0.17% active; AID 493036;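 active = activation at or above 40% of the spot to cytoplasm intensity ratio, with at least 20 cells analyzed; inconclusive = wells under 20 cells, flagged as cytotoxic or low count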;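 note: 0% = DMSO without peptide and 100% = 100 nM NTR1 peptide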
# Target sequence (P30989 whole entry, looked up): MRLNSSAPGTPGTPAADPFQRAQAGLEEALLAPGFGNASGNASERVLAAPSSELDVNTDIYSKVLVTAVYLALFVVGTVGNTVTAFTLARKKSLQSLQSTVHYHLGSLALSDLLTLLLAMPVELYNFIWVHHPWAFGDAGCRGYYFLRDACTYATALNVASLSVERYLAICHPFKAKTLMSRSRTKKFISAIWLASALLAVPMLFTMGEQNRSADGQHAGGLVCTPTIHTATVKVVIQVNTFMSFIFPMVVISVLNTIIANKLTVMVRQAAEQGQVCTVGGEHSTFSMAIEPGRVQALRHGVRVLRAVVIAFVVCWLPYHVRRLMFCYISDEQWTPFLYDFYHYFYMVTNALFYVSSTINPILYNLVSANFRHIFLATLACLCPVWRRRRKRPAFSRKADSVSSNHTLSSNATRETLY
# Vif imaging – inhibitors of HIV Vif; inhibition, % at 7.49 µM; HEK293T cells, Vif self-association by quenched fluorescence, imaging, 24 h; 340,000 tested, 0.35% active; in the data active = inhibition above about 50%, passing the limit was not always enough; inconclusive = no clear call, values can overlap the other calls; inactive = below about 31%
# DiI quench – quenches DiI-HDL fluorescence, an SR-BI assay artifact; shares compounds with SR-BI DiI inh; cell-free DiI-HDL fluorescence quenching, 30 min; AC50, µM (highest dose often 35 µM), inactives show at the top dose activity change, negative = quenching; 470 tested, 20% active; AID 540326;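 active = quenching, a falling signal, with AC50 below a set limit tied to the top valid dose, actives reach about 32 µM in these data; inconclusive = no clear call, values can overlap the other calls; inactive = rising signal, and the rest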
# * marks the source's active call; other numbers are inactive results; ? = inconclusive; nt = no result given.
SMILES,CaV13 FRET inh,SR-BI DiI-HDL act,SR-BI DiI inh,V-ATPase pH,NTR1 ag,Vif imaging,DiI quench
NC(=O)c1cccc(-c2cc(Nc3ccc(OC(F)(F)F)cc3)ncn2)c1,-6,-21,21,8,17,nt,nt
COC(=O)[C@]12C[C@H](CC(=O)NCCCN3CCCC3=O)C(=O)N(Cc3ccc4c(c3)OCO4)C1=C[C@H](COCc1ccccc1)O[C@@H]2C,-9,nt,nt,nt,nt,nt,nt
COc1cc(-c2coc3c(C(=O)NCc4ccc(C(F)(F)F)cc4)cccc23)ccc1O,-5,nt,nt,nt,nt,-8,nt
CCOc1ccc(NC(=O)c2cc3c(C)nc4ccccc4c3o2)cc1,-6,-99,99*,1,10,6,nt
N#CCc1nn(Cc2ccc(F)cc2)c(=O)c2ccccc12,-6,18,-18,5,1,37,nt
CC(C)CN(CC(C)C)C(=O)COn1nnc2ccc(S(=O)(=O)N3CCOCC3)cc21,-14,-70,70*,-4,-2,3,-5%
Cc1ccc(NS(=O)(=O)c2ccc(C(=O)NCC(c3ccco3)N3CCCCC3)cc2)cc1 (stereo not given),-2,15,-15,-2,3,-5,nt
Cc1ccccc1-c1cc(C(=O)NCc2cccc(Br)c2)nn1CC1CC(c2cccc([N+](=O)[O-])c2)=NO1 (stereo not given),-5,-34,34,-1,0,-5,-1%
CCOc1ccc(/C=N/NC(=O)c2nnn(-c3nonc3N)c2-c2ccc(OCC)cc2)cc1,-3,-69,69,-6,6,-6,nt
CC(=O)Nc1c(NC(=O)CC#N)[nH]c2c(c1=O)c(=O)n(C)c(=O)n2C,-5,2,-2,nt,0,1,nt
O=C(N/N=C/c1cc([N+](=O)[O-])ccc1O)NC12CC3CC(CC(C3)C1)C2,-6,-5,5,2,11,7,nt
CN(C(=O)COC(=O)CCc1c[nH]c2ccccc12)c1ccccc1,-6,25,-25,-2,2,-14,-5%
COc1ccc(OCCSc2nnc(-c3cccnc3)n2N)cc1,-3,-106,106*,2,1,0,-1%
COC(=O)c1cc2c(ccn2-c2ccc(F)cc2)n1Cc1ccc(OC)cc1,-5,-68,68,-3,6,7,nt
Cn1c(N)c(C(=O)COC(=O)COc2ccc(Cl)cc2Cl)c(=O)n(C)c1=O,-11,54,-54,0,1,18,nt
CC1(C)CC(=O)C(=Cc2cn(CCC#N)nc2-c2ccc(Cl)cc2)C(=O)C1,-5,25,-25,-3,8,29,nt
COc1ccccc1NC(=O)Cc1csc(NC(=S)Nc2ccccc2)n1,-5,-20,20,0,10,-11,nt
O=C(Nc1cccc(-c2cn3c(n2)SCC3)c1)c1ccc2ccccc2n1,-6,-76,76*,-2,13,-7,-5%
O=C(CN(C(=O)Cn1nnc(-c2ccc(F)cc2)n1)C1CCCC1)NC1CCCC1,-4,-94,94*,3,2,67*,-2%
CC(C)(C)n1nnnc1C(c1ccccc1)N1CCN(c2ccccn2)CC1 (stereo not given),-6,nt,nt,nt,nt,nt,nt
CC1=C(C(=O)N(C)C)CC(CC(=O)NCc2cccc3ccccc23)C(=O)N1CCCN1CCCC1=O (stereo not given),-6,nt,nt,1,nt,2,nt
CCCC(=O)N1CCc2cc(-c3nc(N)sc3C)ccc21,-6,-75,75*,-2,1,0,-9%
C[C@@H]1ON(C)[C@H]2C[C@H]3c4cc(-c5ccc(F)cc5)ccc4CCN3C[C@@H]12,-4,nt,nt,nt,nt,nt,nt
O=C1/C(=C\c2cccc(O)c2)SC(=S)N1Cc1ccccc1,-20,8,-8,-1,10,4,nt
CCSCC1COC(c2cccn2Cc2ccc(C)cc2)=N1 (stereo not given),-3,-70,?,2,2,-7,-5%
SMILES,CaV13 FRET inh,SR-BI DiI-HDL act,SR-BI DiI inh,V-ATPase pH,NTR1 ag,Vif imaging,DiI quench
O=C(CC[C@H]1O[C@@H](n2ccc(=O)[nH]c2=O)[C@H](O)[C@@H]1O)N[C@H](Cc1ccccc1)C(=O)NCc1cccs1,-6,nt,nt,nt,nt,15,nt
O=C(NCC1CC1)NC(=O)c1ccccc1F,-4,nt,nt,nt,nt,-5,nt
O=C(Nc1cccc(NC(=O)c2ccccc2Cl)c1)c1ccc(F)cc1,-21,-79,79*,5,0,-1,-1%
O=C(c1ccc(S(=O)(=O)NCc2ccco2)cc1)N1CCN(Cc2ccc3c(c2)OCO3)CC1,-3,-71,?,1,0,-4,0%
Cc1cc(C)cc(N(CCC#N)C(=O)COC(=O)CCc2c[nH]c3ccccc23)c1,-13,-74,?,-2,4,-4,-13%
CN(C)c1ccc(-c2nc3ccccn3c2/N=C/c2ccc(Br)cc2)cc1,-3,-101,101*,-3,5,3,nt
COc1cccc(-c2cnc(C(O)c3c(C)ccc4ccccc34)[nH]2)c1 (stereo not given),-4,nt,nt,nt,nt,-3,nt
Cc1ccccc1S(=O)(=O)NC(=O)C1(C)CCN1C(=O)C1(c2ccccc2)CC1 (stereo not given),-5,nt,nt,nt,nt,19,nt
Cc1sc2ncnc(Nc3ccccc3)c2c1C,-5,-12,12,-6,1,nt,nt
OC1CCN(c2cc(-c3ccccc3)nc3cc(-c4ccc(F)cc4)nn23)CC1,2,-72,72*,0,20,-8,6%
N#Cc1ccc(C(=O)NNC(=O)c2cccc(S(=O)(=O)N3CCOCC3)c2)cc1,-3,-15,15,2,-2,?,nt
COc1ccccc1CNC(=O)C1CCN(C(=O)c2sccc2-n2cccc2)CC1,-4,-71,?,-6,0,5,-2%
CCc1cc(=O)oc2c3c(cc(OCC(=O)NCc4ccco4)c12)OC(C)(C)CC3,nt,-76,?,-1,5,-17,0%
COc1cccc2c1cc1c(=O)n(CC(=O)N3CCN(c4cccc(C)c4C)CC3)nc(C)n12,-7,0,0,-3,nt,-13,2%
CCOC(=O)N1CCN(C(=O)C2CCN(C(=O)Nc3ccccc3)CC2)CC1,-6,-74,74*,-6,0,10,-1%
